Data: ChEMBL document CHEMBL2163220 (J Med Chem, 2012)
Active and inactive are the calls of the source. No cut-off for these calls is given here.

Tested on: PC-3
Assay: Antagonist activity at androgen receptor ARv7 mutant lacking ligand binding domain expressed in human PC3 cells assessed as reduction in DHT-induced receptor transactivation at 1 uM by luciferase reporter gene assay
Assay type: cell-based
Conditions: not given
Method in brief: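 AR-v7 (lacks LBD), MMTV-Luc and pRL-TK (Renilla) plasmids transiently transfected into PC-3 cells; cells treated with DMSO vehicle, 0.1 nM DHT, or test compound at 1 μM; transactivation read as luciferase activity (relative luciferase units).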

With `CC(O)(CS(=O)(=O)c1ccc(F)cc1)C(=O)Nc1ccc(C#N)c(C(F)(F)F)c1` (stereo unspecified) as the compound, how does the Activity read?
The Activity was “inactive”.

Tested on: LNCaP
Assay: Induction of apoptosis in human LNCAP cells assessed as PARP cleavage activation incubated for 24 hrs by Western blotting
Assay type: functional, cell-based
Conditions: not given
Method in brief: (§1)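 LNCaP cells in complete medium were exposed to DMSO or compound at 1, 2.5 and 5 μM for 24 h. Western blot measured AR, maspin, caspase-3 activation and PARP cleavage, with β-actin as loading control.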

For `Cc1coc2c1C(=O)C(=O)c1c-2ccc2c1CCC(C)(C)C2`, which Activity is on record?
Its Activity is “Dose-dependent effect”.

Molecular target: T1, Androgen receptor (Homo sapiens) (UniProt P10275)
T1 sequence (whole entry): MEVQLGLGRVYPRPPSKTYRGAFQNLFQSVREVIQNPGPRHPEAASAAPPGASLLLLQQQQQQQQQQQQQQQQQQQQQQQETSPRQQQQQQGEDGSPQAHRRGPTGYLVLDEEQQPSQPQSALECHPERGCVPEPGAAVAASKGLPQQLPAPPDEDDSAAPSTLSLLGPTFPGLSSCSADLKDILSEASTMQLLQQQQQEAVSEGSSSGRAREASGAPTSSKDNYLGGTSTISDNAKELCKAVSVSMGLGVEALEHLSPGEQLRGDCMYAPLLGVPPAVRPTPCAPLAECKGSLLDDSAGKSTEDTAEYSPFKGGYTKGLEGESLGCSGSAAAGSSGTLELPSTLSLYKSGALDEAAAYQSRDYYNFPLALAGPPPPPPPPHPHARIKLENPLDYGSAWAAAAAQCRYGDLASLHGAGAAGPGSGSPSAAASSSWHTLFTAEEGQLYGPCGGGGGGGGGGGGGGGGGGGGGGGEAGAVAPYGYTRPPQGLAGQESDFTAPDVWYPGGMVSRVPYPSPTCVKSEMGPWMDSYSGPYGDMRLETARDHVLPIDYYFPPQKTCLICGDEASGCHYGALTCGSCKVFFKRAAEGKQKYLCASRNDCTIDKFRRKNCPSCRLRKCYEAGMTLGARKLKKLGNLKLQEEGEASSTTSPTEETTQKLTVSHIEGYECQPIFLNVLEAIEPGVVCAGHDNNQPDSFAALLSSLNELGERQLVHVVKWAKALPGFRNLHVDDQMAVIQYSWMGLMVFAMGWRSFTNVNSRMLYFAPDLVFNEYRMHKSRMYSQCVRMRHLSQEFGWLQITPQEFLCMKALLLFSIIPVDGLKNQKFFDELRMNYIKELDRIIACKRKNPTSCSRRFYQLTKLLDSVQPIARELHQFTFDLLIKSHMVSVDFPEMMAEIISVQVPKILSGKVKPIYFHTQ
Assay: Antagonist activity at androgen receptor in human LNCaP cells assessed as reduction in DHT-induced PSA expression by luciferase reporter gene assay
Assay type: functional, cell-based
Conditions: not given
Method in brief: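 LNCaP cells carrying a PSA-luc reporter were treated with compound at 1 and 2.5 μM in the presence of 1 nM DHT. Fold suppression was calculated relative to 1 nM DHT alone. Run in triplicate.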

With `Cc1coc2c1C(=O)C(=O)c1c-2ccc2c1CC(C)(C)CC2` as the compound, how does the Activity read?
The Activity was “Dose-dependent effect”.

Which Activity does the source give for `Cc1coc2c1C(=O)C(=O)c1c-2ccc2c1CCCC2` here?
Its Activity is “Dose-dependent effect”.

Which Activity does the source give for `Cc1coc2c1C(=O)C(=O)c1c-2ccc2c1CCC(C)(C)C2` here?
The Activity was “Dose-dependent effect”.

Tested on: LNCaP
Assay: Induction of apoptosis in human LNCAP cells assessed as caspase-3 activation incubated for 24 hrs by Western blotting
Assay type: functional, cell-based
Conditions: not given
Method in brief: as §1

For `Cc1coc2c1C(=O)C(=O)c1c-2ccc2c1CCC(C)(C)C2`, which Activity is on record?
Its Activity is “Dose-dependent effect”.

Molecular target: T1, Androgen receptor (Homo sapiens)
Assay: Antagonist activity at androgen receptor in human PC3 cells assessed as increase in Maspin promoter activity at 2.5 uM by luciferase reporter gene assay
Assay type: functional, cell-based
Conditions: PC-3
Method in brief: (§2)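 PC-3 cells were transfected with maspin-luc, with or without cotransfected AR. Cells were exposed to DMSO vehicle or compound at 2.5 and 5 μM. Luciferase activity was measured in triplicate.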

For `Cc1coc2c1C(=O)C(=O)c1c-2ccc2c1CCC(C)(C)C2`, which Activity is on record?
The Activity was “Active”.

Tested on: not listed separately
Assay: Cytotoxicity against human C4-2B cells incubated for 72 hrs by MTT assay
Assay type: functional, cell-based
Conditions: LNCaP C4-2B
Method in brief: (§3)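 MTT assay run across a panel of prostate cancer cell lines.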

For `Cc1coc2c1C(=O)C(=O)c1c-2ccc2c1CC(C)CC2` (stereo unspecified), which IC50 is on record?
The IC50 was 0.3 µM.

For `Cc1coc2c1C(=O)C(=O)c1c-2ccc2c1CCC2(C)C`, which IC50 is on record?
Its IC50 is 0.4 µM.

For `Cc1coc2c1C(=O)C(=O)c1c-2ccc2c1CC(C)(C)CC2`, which IC50 is on record?
The IC50 was 1.2 µM.

For `Cc1coc2c1C(=O)C(=O)c1c-2ccc2c1COCC2`, which IC50 is on record?
The IC50 was 0.1 µM.

Which IC50 does the source give for `Cc1coc2c1C(=O)C(=O)c1c-2ccc2c1CCCC2` here?
The IC50 was 0.1 µM.

Which IC50 does the source give for `Cc1coc2c1C(=O)C(=O)c1c-2ccc2c1CCC(C)C2` (stereo unspecified) here?
Its IC50 is 0.7 µM.

Which IC50 does the source give for `Cc1coc2c1C(=O)C(=O)c1c-2ccc2c1CCC(C)(C)C2` here?
Its IC50 is 0.5 µM.

With `Cc1coc2c1C(=O)C(=O)c1c-2ccc2c1CCCCC2` as the compound, how does the IC50 read?
Its IC50 is 1.8 µM.

Which IC50 does the source give for `Cc1coc2c1C(=O)C(=O)c1c-2ccc2c1CCCC2C` (stereo unspecified) here?
The IC50 was 0.4 µM.

Tested on: PC-3
Assay: Effect on in Maspin expression in human PC3 cells deficient in wild type androgen receptor at 2.5 uM by luciferase reporter gene assay
Assay type: functional, cell-based
Conditions: not given
Method in brief: as §2

For `Cc1coc2c1C(=O)C(=O)c1c-2ccc2c1CCC(C)(C)C2`, which Activity is on record?
Its Activity is “inactive”.

Molecular target: T1, Androgen receptor (Homo sapiens)
Assay: Antagonist activity at androgen receptor in human LNCaP cells assessed as increase in Maspin protein expression at 1 to 5 uM incubated for 24 hrs by Western blotting
Conditions: not given

With `Cc1coc2c1C(=O)C(=O)c1c-2ccc2c1CCC(C)(C)C2` as the compound, how does the Activity read?
The Activity was “Active”.

Tested on: LNCaP
Assay: Reduction in androgen receptor protein expression in human LNCAP cells incubated for 24 hrs by Western blotting
Assay type: functional, cell-based
Conditions: not given
Method in brief: as §1

Which Activity does the source give for `Cc1coc2c1C(=O)C(=O)c1c-2ccc2c1CCC(C)(C)C2` here?
Its Activity is “Dose-dependent effect”.

Molecular target: T1, Androgen receptor (Homo sapiens)
Assay: Antagonist activity at androgen receptor in human PC3 cells assessed as increase in Maspin promoter activity at 5 uM by luciferase reporter gene assay
Assay type: functional, cell-based
Conditions: PC-3
Method in brief: as §2

With `Cc1coc2c1C(=O)C(=O)c1c-2ccc2c1CCC(C)(C)C2` as the compound, how does the Activity read?
The Activity was “Active”.

Tested on: LNCaP
Assay: Cytotoxicity against human LNCAP cells incubated for 72 hrs by MTT assay
Assay type: functional, cell-based
Conditions: not given
Method in brief: as §3

Which IC50 does the source give for `Cc1coc2c1C(=O)C(=O)c1c-2ccc2c1CC(C)CC2` (stereo unspecified) here?
The IC50 was 1.7 µM.

With `Cc1coc2c1C(=O)C(=O)c1c-2ccc2c1CCC2(C)C` as the compound, how does the IC50 read?
The IC50 was 1 µM.

With `Cc1coc2c1C(=O)C(=O)c1c-2ccc2c1CC(C)(C)CC2` as the compound, how does the IC50 read?
Its IC50 is 3.2 µM.

Which IC50 does the source give for `Cc1coc2c1C(=O)C(=O)c1c-2ccc2c1COCC2` here?
Its IC50 is 2.4 µM.

For `Cc1coc2c1C(=O)C(=O)c1c-2ccc2c1CCCC2`, which IC50 is on record?
The IC50 was 0.6 µM.

For `Cc1coc2c1C(=O)C(=O)c1c-2ccc2c1CCC(C)C2` (stereo unspecified), which IC50 is on record?
The IC50 was 3.5 µM.

Which IC50 does the source give for `Cc1coc2c1C(=O)C(=O)c1c-2ccc2c1CCC(C)(C)C2` here?
The IC50 was 0.7 µM.

Which IC50 does the source give for `Cc1coc2c1C(=O)C(=O)c1c-2ccc2c1CCCCC2` here?
The IC50 was 3.6 µM.

With `Cc1coc2c1C(=O)C(=O)c1c-2ccc2c1CCCC2C` (stereo unspecified) as the compound, how does the IC50 read?
Its IC50 is 1.2 µM.

Tested on: PC-3
Assay: Cytotoxicity against human PC3 cells incubated for 72 hrs by MTT assay
Assay type: functional, cell-based
Conditions: PC-3, 72 h
Method in brief: as §3

With `Cc1coc2c1C(=O)C(=O)c1c-2ccc2c1CC(C)CC2` (stereo unspecified) as the compound, how does the IC50 read?
The IC50 was 1.9 µM.

Which IC50 does the source give for `Cc1coc2c1C(=O)C(=O)c1c-2ccc2c1CCC2(C)C` here?
Its IC50 is 2.4 µM.

Which IC50 does the source give for `Cc1coc2c1C(=O)C(=O)c1c-2ccc2c1CC(C)(C)CC2` here?
The IC50 was 3.6 µM.

With `Cc1coc2c1C(=O)C(=O)c1c-2ccc2c1COCC2` as the compound, how does the IC50 read?
Its IC50 is 2.1 µM.

For `Cc1coc2c1C(=O)C(=O)c1c-2ccc2c1CCCC2`, which IC50 is on record?
The IC50 was 1.2 µM.

With `Cc1coc2c1C(=O)C(=O)c1c-2ccc2c1CCC(C)C2` (stereo unspecified) as the compound, how does the IC50 read?
The IC50 was 2.5 µM.

With `Cc1coc2c1C(=O)C(=O)c1c-2ccc2c1CCC(C)(C)C2` as the compound, how does the IC50 read?
The IC50 was 0.9 µM.

For `Cc1coc2c1C(=O)C(=O)c1c-2ccc2c1CCCCC2`, which IC50 is on record?
Its IC50 is 6.3 µM.

Which IC50 does the source give for `Cc1coc2c1C(=O)C(=O)c1c-2ccc2c1CCCC2C` (stereo unspecified) here?
The IC50 was 1.2 µM.

Tested on: PC-3
Assay: Effect on in Maspin expression in human PC3 cells deficient in wild type androgen receptor at 5 uM by luciferase reporter gene assay
Assay type: functional, cell-based
Conditions: not given
Method in brief: as §2

For `Cc1coc2c1C(=O)C(=O)c1c-2ccc2c1CCC(C)(C)C2`, which Activity is on record?
The Activity was “inactive”.

Molecular target: T1, Androgen receptor (Homo sapiens)
Assay: Antagonist activity at androgen receptor in human LNCaP cells assessed as increase in Maspin promoter activity by luciferase reporter gene assay
Assay type: functional, cell-based
Conditions: not given
Method in brief: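 LNCaP cells carrying a maspin promoter-luciferase reporter were treated with compound and read by luciferase activity, in triplicate.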

Which Activity does the source give for `Cc1coc2c1C(=O)C(=O)c1c-2ccc2c1CC(C)(C)CC2` here?
The Activity was “Dose-dependent effect”.

For `Cc1coc2c1C(=O)C(=O)c1c-2ccc2c1CCCC2`, which Activity is on record?
Its Activity is “Dose-dependent effect”.

Which Activity does the source give for `Cc1coc2c1C(=O)C(=O)c1c-2ccc2c1CCC(C)(C)C2` here?
Its Activity is “Dose-dependent effect”.

Tested on: CWR22R
Assay: Cytotoxicity against human 22Rv1 cells incubated for 72 hrs by MTT assay
Assay type: functional, cell-based
Conditions: 22Rv1, 72 h
Method in brief: as §3

With `Cc1coc2c1C(=O)C(=O)c1c-2ccc2c1CC(C)CC2` (stereo unspecified) as the compound, how does the IC50 read?
The IC50 was 8.2 µM.

With `Cc1coc2c1C(=O)C(=O)c1c-2ccc2c1CCC2(C)C` as the compound, how does the IC50 read?
Its IC50 is 7.5 µM.

For `Cc1coc2c1C(=O)C(=O)c1c-2ccc2c1CC(C)(C)CC2`, which IC50 is on record?
The IC50 was 3.2 µM.

With `Cc1coc2c1C(=O)C(=O)c1c-2ccc2c1COCC2` as the compound, how does the IC50 read?
The IC50 was 1.5 µM.

Which IC50 does the source give for `Cc1coc2c1C(=O)C(=O)c1c-2ccc2c1CCCC2` here?
Its IC50 is 13.5 µM.

With `Cc1coc2c1C(=O)C(=O)c1c-2ccc2c1CCC(C)C2` (stereo unspecified) as the compound, how does the IC50 read?
Its IC50 is over 20 µM.

With `Cc1coc2c1C(=O)C(=O)c1c-2ccc2c1CCC(C)(C)C2` as the compound, how does the IC50 read?
The IC50 was 8.8 µM.

With `Cc1coc2c1C(=O)C(=O)c1c-2ccc2c1CCCCC2` as the compound, how does the IC50 read?
The IC50 was over 20 µM.

With `Cc1coc2c1C(=O)C(=O)c1c-2ccc2c1CCCC2C` (stereo unspecified) as the compound, how does the IC50 read?
Its IC50 is 11.8 µM.
